In ChEMBL document CHEMBL1136985, “New pyridinone derivatives as potent HIV-1 nonnucleoside reverse transcriptase inhibitors” (J Med Chem, 2009):

Experiments:
[1] = tested on: Human immunodeficiency virus 1; experiment: Antiviral activity against wild type HIV1 NL4-3 in human HeLaP4 cells assessed as beta-galactosidase activity after 48 hrs; assay type: functional, organism-based
How it was run: (§1)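 Cells plated at 5000/well, incubated 48 h, then medium replaced with compound (0.00128 to 4 µM). Infection 4 h later with cell-free NL4-3 virus equivalent to 100 ng p24. At 48 h postinfection cells lysed in PBS with 0.1% NP-40 and 5 mM MgCl2. β-Galactosidase read with chlorophenol red β-D-galactopyranoside. EC50 taken from dose-response curves.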

[2] = Selectivity index, ratio of CC50 for human HeLaP4 cells to EC50 for HIV1 NL4-3; assay type: toxicity, cell-based; details: read-out: Ratio CC50/EC50
How it was run: (§2)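 Viability by WST-1 absorbance at 570 nm relative to drug-free control. Divided by EC50 from the 48 h β-galactosidase infection assay with NL4-3 in the same cell type.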

[3] = tested on: Human immunodeficiency virus 1; experiment: Antiviral activity against HIV1 NL4-3 with Y181C mutant in human TZM-b1 cells assessed as beta-galactosidase activity after 48 hrs by single round replication assay; assay type: functional, organism-based; details: Human immunodeficiency virus 1, NL4-3, TZM-b1, 48 h
How it was run: (§3)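 TZM-bl cells (DMEM, 5% heat-inactivated FBS) plated at 5000 cells/well and grown 48 h. Medium replaced with compound at 0.00128–4 µM. After 4 h, cells infected with NL4-3-derived RT-mutant virus equal to 100 ng p24. Virus stocks came from HEK293 cells transfected with sequence-verified mutant clones. At 48 h, cells lysed in PBS/0.1% NP-40/5 mM MgCl2 and β-galactosidase read with CPRG. EC50 taken from dose-response curves.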

[4] = tested on: Human immunodeficiency virus 1; experiment: Antiviral activity against HIV1 NL4-3 with K103N/V108I double mutant in human TZM-b1 cells assessed as beta-galactosidase activity after 48 hrs by single round replication assay; details: Human immunodeficiency virus 1, NL4-3, TZM-b1, 48 h
[5] = tested on: Human immunodeficiency virus 1; experiment: Antiviral activity against HIV1 NL4-3 in human TZM-b1 cells assessed as beta-galactosidase activity after 48 hrs by single round replication assay; details: Human immunodeficiency virus 1, NL4-3, TZM-b1, 48 h
[6] = tested on: Human immunodeficiency virus 1; experiment: Antiviral activity against HIV1 NL4-3 with K103N/L100I double mutant in human TZM-b1 cells assessed as beta-galactosidase activity after 48 hrs by single round replication assay; assay type: functional, organism-based; details: Human immunodeficiency virus 1, NL4-3, TZM-b1, 48 h; how it was run: as §3
[7] = Selectivity index, ratio of CC50 for human TZM-b1 cells to EC50 for HIV1 NL4-3; assay type: toxicity, cell-based; details: read-out: Ratio CC50/EC50; how it was run: as §2
[8] = tested on: Human immunodeficiency virus 1; experiment: Antiviral activity against HIV1 NL4-3 with V108I mutant in human TZM-b1 cells assessed as beta-galactosidase activity after 48 hrs by single round replication assay; assay type: functional, organism-based; details: Human immunodeficiency virus 1, NL4-3, TZM-b1, 48 h; how it was run: as §3
[9] = tested on: Human immunodeficiency virus 1; experiment: Antiviral activity against HIV1 NL4-3 with K103N mutant in human TZM-b1 cells assessed as beta-galactosidase activity after 48 hrs by single round replication assay; assay type: functional, organism-based; details: Human immunodeficiency virus 1, NL4-3, TZM-b1, 48 h; how it was run: as §3
[10] = tested on: Human immunodeficiency virus 1; experiment: Antiviral activity against wild type HIV1 NL4-3 in human TZM-b1 cells assessed as beta-galactosidase activity after 48 hrs; assay type: functional, organism-based; details: Human immunodeficiency virus 1, NL4-3, TZM-b1, 48 h; how it was run: as §1
[11] = tested on: Human immunodeficiency virus 1; experiment: Antiviral activity against HIV1 NL4-3 with L100I/V108I double mutant in human TZM-b1 cells assessed as beta-galactosidase activity after 48 hrs by single round replication assay; assay type: functional, organism-based; details: Human immunodeficiency virus 1, NL4-3, TZM-b1, 48 h; how it was run: as §3
[12] = tested on: Human immunodeficiency virus 1; experiment: Antiviral activity against HIV1 NL4-3 with L100I mutant in human TZM-b1 cells assessed as beta-galactosidase activity after 48 hrs by single round replication assay; assay type: functional, organism-based; details: Human immunodeficiency virus 1, NL4-3, TZM-b1, 48 h; how it was run: as §3
[13] = tested on: Human immunodeficiency virus 1; experiment: Antiviral activity against HIV1 NL4-3 with K103N/Y181C double mutant in human TZM-b1 cells assessed as beta-galactosidase activity after 48 hrs by single round replication assay; details: Human immunodeficiency virus 1, NL4-3, TZM-b1, 48 h
[14] = molecular target: Human immunodeficiency virus type 1 reverse transcriptase (Human immunodeficiency virus 1) (UniProt Q72547); experiment: Inhibition of recombinant HIV1 reverse transcriptase assessed as residual activity at 10 uM by […] incorporation assay relative to control
How it was run: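 Recombinant HIV-1 RT, compound at 10 µM final (from DMSO). Incubated 10 min at 37 °C, then collected on DEAE filters and washed. Counted by phosphorimager; activity expressed relative to uninhibited RT.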

[15] = tested on: Human immunodeficiency virus 1; experiment: Antiviral activity against HIV1 NL4-3 with double K103N/L100I mutant in human MT4 cells assessed as inhibition of virus-induced cytopathicity after 5 days by multiple round replication assay; assay type: functional, organism-based; details: Human immunodeficiency virus 1, NL4-3, MT4, 120 h
How it was run: (§4)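 MT-4 human T-cells, cultured in RPMI 1640 with 10% heat-inactivated FBS at 37 °C, 5% CO2, infected with HIV-1 NL4-3-derived mutant strains, then exposed to a range of compound concentrations. After 5 days, viability of infected and mock-infected cells read by WST-1 tetrazolium cleavage.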

[16] = tested on: Human immunodeficiency virus 1; experiment: Antiviral activity against HIV1 NL4-3 with Y181C mutant in human MT4 cells assessed as inhibition of virus-induced cytopathicity after 5 days by multiple round replication assay; assay type: functional, organism-based; details: Human immunodeficiency virus 1, NL4-3, MT4, 120 h; how it was run: as §4
[17] = tested on: Human immunodeficiency virus 1; experiment: Antiviral activity against HIV1 NL4-3 with K103N mutant in human MT4 cells assessed as inhibition of virus-induced cytopathicity after 5 days by multiple round replication assay; assay type: functional, organism-based; details: Human immunodeficiency virus 1, NL4-3, MT4, 120 h; how it was run: as §4
[18] = tested on: Human immunodeficiency virus 1; experiment: Antiviral activity against HIV1 NL4-3 with L100I mutant in human MT4 cells assessed as inhibition of virus-induced cytopathicity after 5 days by multiple round replication assay; assay type: functional, organism-based; details: Human immunodeficiency virus 1, NL4-3, MT4, 120 h; how it was run: as §4
[19] = tested on: Human immunodeficiency virus 1; experiment: Antiviral activity against wild type HIV1 NL4-3 in human MT4 cells assessed as inhibition of virus-induced cytopathicity after 5 days by multiple round replication assay; assay type: functional, organism-based; details: Human immunodeficiency virus 1, NL4-3, MT4, 120 h
How it was run: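 MT-4 T cells in RPMI 1640 with 10% FBS were infected with NL4-3 (wild type or RT mutants) and exposed to a range of compound concentrations. After 5 days, viability of infected and mock-infected cells was read by WST-1 cleavage, giving EC50 against viral cytopathicity and CC50 together.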

[20] = Human immunodeficiency virus 1, NL4-3, HeLaP4, 48 h

With `CCOC(=O)c1c(OC2CCC(CC)CC2)c(CC)c(C)[nH]c1=O` (stereo not drawn) the EC50 [1, 20] was > 4000 nM and the selectivity ratio [2] was < 14.
With `CCc1c(C)[nH]c(=O)c(CN=[N+]=[N-])c1O[C@@H]1C[C@H](C)C[C@H](C)C1` the EC50 [3] was 206 nM, the EC50 [4] was 4400 nM and the EC50 [5] was > 10000 nM. For the same compound, the EC50 [6] was 828 nM, the selectivity ratio [7] was > 54000 and the EC50 [8] was 11 nM. For the same compound, the EC50 [9] was 74 nM, the EC50 [10] was < 1 nM and the EC50 [11] was 107 nM. It also gave an EC50 [12] of 34 nM and an EC50 [13] of 689 nM.
For `CCc1c(C)[nH]c(=O)c(C(C)(C)O)c1O[C@@H]1C[C@H](C)C[C@H](C)C1`, the selectivity ratio [7] was > 100000 and the EC50 [10] was < 1 nM.
Work on `CCOC(=O)c1c(OC2CC(C)CC(C)C2)c(CC)c(C)[nH]c1=O` (stereo in doubt; 10) yielded an EC50 ([1]; helap4) of 43 nM.
`CCc1c(OC2CC(C)CC(C)C2)cc(=O)[nH]c1C` (stereo not drawn) gave a selectivity ratio [7] of 200 and an EC50 [10] of 275 nM.
Work on `CCOC(=O)c1c(O[C@H]2C[C@H](C)C[C@H](C)C2)c(CC)c(C)[nH]c1=O` yielded an EC50 [1, 20] of 236 nM.
Work on `CCc1c(C)[nH]c(=O)c(Br)c1O[C@@H]1C[C@H](C)C[C@H](C)C1` yielded an EC50 [3] of 138 nM, an EC50 [4] of 780 nM and an EC50 [5] of 6300 nM. For the same compound, the EC50 [6] was 68 nM, the selectivity ratio [7] was > 28000 and the EC50 [8] was 1 nM. For the same compound, the EC50 [9] was 9 nM, the EC50 [10] was < 1 nM and the EC50 [11] was 38 nM. The EC50 [13] was 523 nM.
For `CCOC(=O)c1c(OC2CCCC2)c(CC)c(C)[nH]c1=O`, the Activity [14] was 58.6%, the selectivity ratio [7] was > 135 and the EC50 [10] was 740 nM.
In the case of `CCOC(=O)c1c(OC2CCCC(C)C2)c(CC)c(C)[nH]c1=O` (stereo not drawn), the EC50 [1, 20] is reported as 520 nM and the selectivity ratio [2] is reported as 192.
With `O=C1Nc2ccc(Cl)cc2[C@@](C#CC2CC2)(C(F)(F)F)O1` [EFAVIRENZ] the EC50 [15] was > 10000 nM, the EC50 [4] was 34 nM and the EC50 [5] was 235 nM. It also gave an EC50 [6] of 3700 nM, an EC50 [16] of 4 nM and an EC50 [9] of 31 nM. The EC50 [17] was 320 nM, the EC50 [10] was < 1 nM and the EC50 [11] was 14 nM. It also gave an EC50 [18] of 167 nM, an EC50 [12] of 17 nM and an EC50 [13] of 525 nM.
In the case of `CCOC(=O)c1c(OC2CCCCC2)c(CC)c(C)[nH]c1=O`, the Activity [14] is reported as 44.7%, the selectivity ratio [7] is reported as > 435 and the EC50 [10] is reported as 230 nM.
In the case of `CCOC(=O)c1c(OC2C(C)CCCC2C)c(CC)c(C)[nH]c1=O` (stereo not drawn), the EC50 [1, 20] is reported as 955 nM and the selectivity ratio [2] is reported as 78.
For `CCc1c(C)[nH]c(=O)c(C(C)C)c1O[C@@H]1C[C@H](C)C[C@H](C)C1`, the EC50 [15] was 84 nM, the EC50 [3] was 6 nM and the EC50 [4] was 105 nM. The EC50 [5] was 1100 nM, the EC50 [6] was 44 nM and the EC50 [16] was 19 nM. For the same compound, the selectivity ratio [7] was > 82000, the EC50 [9] was 2 nM and the EC50 [17] was 7 nM. The EC50 [10] was < 1 nM, the EC50 [11] was 10 nM and the EC50 [19] was 2 nM. For the same compound, the EC50 [18] was 6 nM, the EC50 [12] was 2 nM and the EC50 [13] was 642 nM.
With `CCc1c(C)[nH]c(=O)c(CO)c1O[C@@H]1C[C@H](C)C[C@H](C)C1` the selectivity ratio [7] was > 826 and the EC50 [10] was 121 nM.
